Converted amounts (≈) assume the structure as drawn. One block for each compound: values may come before it.
What was measured:
[1] = test system: Salmonella typhimurium; test: Genotoxicity against Salmonella typhimurium TA98 assessed as fold increase in revertants at 0.156 mg/ml after 90 mins by Ames MPF test in presence of S9 fraction relative to baseline; type: toxicity, organism-based; conditions: salmonella enterica subsp. enterica serovar typhimurium, s9, 1.5 h
Summary of the method: (§1)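 Ames MPF fluctuation test, TA98 and TA100: overnight cultures reincubated 90 min, then exposed 90 min at 37 °C to compounds at 0.156-5 mg/mL (in DMSO) with or without 4.5% v/v S9; indicator medium added, 48 wells per sample scored yellow after 48 h, triplicate. Fold over baseline = mean positive wells / (mean of DMSO control + 1 SD).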

[2] = test system: Candida albicans; test: Antifungal activity against Candida albicans clinical isolate after 24 hrs by microdilution susceptibility assay; type: functional
Summary of the method: (§2)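 Broth microdilution in Mueller Hinton Broth, compounds from DMSO stocks diluted serially; inocula standardized to 10^6 CFU/mL (McFarland 0.5) from overnight MHB cultures. Plates held 37 °C for 24 h; MIC taken as first well without turbidity, aided by 1% tetrazolium violet added for 3 h at 37 °C. Ketoconazole reference.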

[3] = Genotoxicity against Salmonella typhimurium TA1535/pSK1002 assessed as induction ratio at 0.63 mg/ml by umuC assay in presence of S9 fraction; type: toxicity, organism-based; conditions: salmonella enterica subsp. enterica serovar typhimurium, Salmonella typhimurium TA1535/pSK1002 with S9 fraction
Summary of the method: (§3)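 umuC Easy CS: TA1535/pSK1002 grown overnight in ampicillin TG medium at 37 °C, then exposed 2 h at 37 °C to compounds at 5, 2.5, 1.25, 0.63 mg/mL with or without S9. Diluted into fresh medium for 2 h growth (OD600), then β-galactosidase with ONPG 30 min at 28 °C, OD420. Positive controls 2-aminoanthracene (+S9), […] (−S9).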

[4] = test system: Salmonella typhimurium; test: Genotoxicity against Salmonella typhimurium TA98 assessed as fold increase in revertants at 0.625 mg/ml after 90 mins by Ames MPF test in presence of S9 fraction relative to baseline; type: toxicity, organism-based; conditions: salmonella enterica subsp. enterica serovar typhimurium, s9, 1.5 h; summary of the method: as §1
[5] = test system: Salmonella typhimurium; test: Genotoxicity against Salmonella typhimurium TA98 assessed as fold increase in revertants at 1.25 mg/ml after 90 mins by Ames MPF test in absence of S9 fraction relative to baseline; type: toxicity, organism-based; conditions: salmonella enterica subsp. enterica serovar typhimurium, 1.5 h; summary of the method: as §1
[6] = test system: Salmonella typhimurium; test: Genotoxicity against Salmonella typhimurium TA100 assessed as fold increase in revertants at 2.5 mg/ml after 90 mins by Ames MPF test in absence of S9 fraction relative to baseline; type: toxicity, organism-based; conditions: salmonella enterica subsp. enterica serovar typhimurium, 1.5 h; summary of the method: as §1
[7] = test system: A549; test: Cytotoxicity against human A549 cells after 24 hrs by XTT assay; type: functional, cell-based; conditions: A549, 24 h
Summary of the method: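 A549 cells in RPMI 1640 with 10% fetal calf serum, penicillin/streptomycin, 37 °C, 5% CO2; 20,000 cells/well seeded, after 24 h exposed to compounds at 0.00316 µM-10 mM for 24 h. XTT mitochondrial activity read at 480 nm (reference 680 nm) after 3 h; % inhibition per concentration, IC50 by non-linear regression.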

[8] = test system: Salmonella typhimurium; test: Genotoxicity against Salmonella typhimurium TA100 assessed as fold increase in revertants at 0.625 mg/ml after 90 mins by Ames MPF test in presence of S9 fraction relative to baseline; type: toxicity, organism-based; conditions: salmonella enterica subsp. enterica serovar typhimurium, s9, 1.5 h; summary of the method: as §1
[9] = test system: Salmonella typhimurium; test: Genotoxicity against Salmonella typhimurium TA100 assessed as fold increase in revertants at 0.156 mg/ml after 90 mins by Ames MPF test in presence of S9 fraction relative to baseline; type: toxicity, organism-based; conditions: salmonella enterica subsp. enterica serovar typhimurium, s9, 1.5 h; summary of the method: as §1
[10] = test system: Candida albicans; test: Antifungal activity against Candida albicans ATCC 10231 after 24 hrs by microdilution susceptibility assay; type: functional; conditions: ATCC 10231, 24 h; summary of the method: as §2
[11] = test system: Nakaseomyces glabratus; test: Antifungal activity against Candida glabrata Anadolu University clinical isolate after 24 hrs by microdilution susceptibility assay; type: functional; summary of the method: as §2
[12] = test system: Salmonella typhimurium; test: Genotoxicity against Salmonella typhimurium TA1535/pSK1002 assessed as growth factor ratio at 0.63 mg/ml by umuC assay in presence of S9 fraction; type: toxicity, organism-based; conditions: salmonella enterica subsp. enterica serovar typhimurium; summary of the method: as §3
[13] = test system: Salmonella typhimurium; test: Genotoxicity against Salmonella typhimurium TA1535/pSK1002 assessed as induction ratio at 0.63 mg/ml by umuC assay in absence of S9 fraction; type: toxicity, organism-based; conditions: salmonella enterica subsp. enterica serovar typhimurium; summary of the method: as §3
[14] = Genotoxicity against Salmonella typhimurium TA1535/pSK1002 assessed as induction ratio at 5 mg/ml by umuC assay in presence of S9 fraction; type: toxicity, organism-based; conditions: salmonella enterica subsp. enterica serovar typhimurium, Salmonella typhimurium TA1535/pSK1002 with S9 fraction; summary of the method: as §3
[15] = Genotoxicity against Salmonella typhimurium TA1535/pSK1002 assessed as induction ratio at 1.25 mg/ml by umuC assay in presence of S9 fraction; type: toxicity, organism-based; conditions: salmonella enterica subsp. enterica serovar typhimurium, Salmonella typhimurium TA1535/pSK1002 with S9 fraction; summary of the method: as §3
[16] = test system: Salmonella typhimurium; test: Genotoxicity against Salmonella typhimurium TA100 assessed as fold increase in revertants at 5 mg/ml after 90 mins by Ames MPF test in presence of S9 fraction relative to baseline; type: toxicity, organism-based; conditions: salmonella enterica subsp. enterica serovar typhimurium, s9, 1.5 h; summary of the method: as §1
[17] = test system: NIH3T3; test: Cytotoxicity against mouse NIH/3T3 cells after 24 hrs by XTT assay; type: cell-based; conditions: NIH3T3, 24 h
Summary of the method: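 Mouse NIH3T3 fibroblasts grown in DMEM with fetal calf serum, penicillin/streptomycin, 37 °C, 5% CO2; 20,000 cells/well, treated after 24 h with 0.00316 µM-10 mM compound for 24 h. Viability via XTT (3 h, OD 480 nm, reference 680 nm); % inhibition computed and IC50 fitted by non-linear regression.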

[18] = test system: Salmonella typhimurium; test: Genotoxicity against Salmonella typhimurium TA100 assessed as fold increase in revertants at 1.25 mg/ml after 90 mins by Ames MPF test in absence of S9 fraction relative to baseline; type: toxicity, organism-based; conditions: salmonella enterica subsp. enterica serovar typhimurium, 1.5 h; summary of the method: as §1
[19] = test system: Salmonella typhimurium; test: Genotoxicity against Salmonella typhimurium TA100 assessed as fold increase in revertants at 2.5 mg/ml after 90 mins by Ames MPF test in presence of S9 fraction relative to baseline; type: toxicity, organism-based; conditions: salmonella enterica subsp. enterica serovar typhimurium, s9, 1.5 h; summary of the method: as §1
[20] = test system: Salmonella typhimurium; test: Genotoxicity against Salmonella typhimurium TA100 assessed as fold increase in revertants at 0.625 mg/ml after 90 mins by Ames MPF test in absence of S9 fraction relative to baseline; type: toxicity, organism-based; conditions: salmonella enterica subsp. enterica serovar typhimurium, 1.5 h; summary of the method: as §1

SMILES: Cn1nnnc1SCC(=O)N/N=C/c1ccccc1F
fold change (FC) [1]: 0.29 | MIC [2]: 125 µg/mL (≈ 425 µM) | fold induction at 0.63 mg/ml [3]: 0.936 | fold change (FC) [4]: 1 | fold change (FC) [5]: 0.32 | fold change (FC) [6]: 0.17 | IC50 [7]: 9000 µM | fold change (FC) [8]: 0.66 | fold change (FC) [9]: 0.66 | MIC [10]: 250 µg/mL (≈ 849 µM) | MIC [11]: 250 µg/mL (≈ 849 µM) | Ratio [12]: 0.935 | Ratio [13]: 1.312 | fold induction at 5 mg/ml [14]: 0.284 | fold induction at 1.25 mg/ml [15]: 0.548 | fold change (FC) [16]: 0.58 | IC50 [17]: 2000 µM | fold change (FC) [18]: 0.29 | fold change (FC) [19]: 0.95 | fold change (FC) [20]: 0.23

SMILES: Cn1nnnc1SCC(=O)N/N=C/c1ccccc1[N+](=O)[O-]
fold change (FC) [1]: 1 | MIC [2]: 500 µg/mL (≈ 1560 µM) | fold induction at 0.63 mg/ml [3]: 1.23 | fold change (FC) [4]: 1.78 | fold change (FC) [5]: 2.78 | fold change (FC) [6]: 0.67 | IC50 [7]: 1600 µM | fold change (FC) [8]: 1.28 | fold change (FC) [9]: 1.35 | MIC [10]: 500 µg/mL (≈ 1560 µM) | MIC [11]: 250 µg/mL (≈ 778 µM) | Ratio [12]: 0.969 | Ratio [13]: 1.509 | fold induction at 5 mg/ml [14]: 1.19 | fold induction at 1.25 mg/ml [15]: 1.18 | fold change (FC) [16]: 1.7 | IC50 [17]: 2020 µM | fold change (FC) [18]: 1.33 | fold change (FC) [19]: 2.2 | fold change (FC) [20]: 0.83

SMILES: CN(C)c1ccc(/C=N/NC(=O)CSc2nnnn2C)cc1
fold change (FC) [1]: 0.86 | MIC [2]: 125 µg/mL (≈ 391 µM) | fold induction at 0.63 mg/ml [3]: 0.704 | fold change (FC) [4]: 1 | fold change (FC) [5]: 0.64 | fold change (FC) [6]: 1.14 | IC50 [7]: 100 µM | fold change (FC) [8]: 0.18 | fold change (FC) [9]: 0.33 | MIC [10]: 125 µg/mL (≈ 391 µM) | MIC [11]: 50 µg/mL (≈ 157 µM) | Ratio [12]: 1.268 | Ratio [13]: 1.36 | fold induction at 5 mg/ml [14]: 0.379 | fold induction at 1.25 mg/ml [15]: 0.67 | fold change (FC) [16]: 0.26 | IC50 [17]: 316 µM | fold change (FC) [18]: 1 | fold change (FC) [19]: 0.15 | fold change (FC) [20]: 1.38

Now from value to compound, other results behind:

MIC [2]: 500 µg/mL (≈ 1710 µM) | MIC [10]: 500 µg/mL (≈ 1710 µM) | MIC [11]: 500 µg/mL (≈ 1710 µM)
SMILES: Cn1nnnc1SCC(=O)N/N=C/c1ccc(O)cc1
fold change (FC) [1]: 0.32 | fold induction at 0.63 mg/ml [3]: 0.797 | fold change (FC) [4]: 0.32 | fold change (FC) [5]: 0.13 | fold change (FC) [6]: 0.33 | IC50 [7]: > 10000 µM | fold change (FC) [8]: 0.7 | fold change (FC) [9]: 0.63 | Ratio [12]: 1.13 | Ratio [13]: 1.181 | fold induction at 5 mg/ml [14]: 0.419 | fold induction at 1.25 mg/ml [15]: 0.699 | fold change (FC) [16]: 0.82 | IC50 [17]: 632 µM | fold change (FC) [18]: 0.91 | fold change (FC) [19]: 0.63 | fold change (FC) [20]: 0.66

MIC [2]: 500 µg/mL (≈ 1630 µM) | MIC [10]: 500 µg/mL (≈ 1630 µM) | MIC [11]: 125 µg/mL (≈ 408 µM)
SMILES: COc1ccc(/C=N/NC(=O)CSc2nnnn2C)cc1
fold change (FC) [1]: 0.42 | fold induction at 0.63 mg/ml [3]: 0.814 | fold change (FC) [4]: 0.32 | fold change (FC) [5]: 0.33 | fold change (FC) [6]: 0.6 | IC50 [7]: > 10000 µM | fold change (FC) [8]: 0.89 | fold change (FC) [9]: 0.46 | Ratio [12]: 1.117 | Ratio [13]: 1.357 | fold induction at 5 mg/ml [14]: 0.568 | fold induction at 1.25 mg/ml [15]: 0.769 | fold change (FC) [16]: 0.5 | IC50 [17]: > 10000 µM | fold change (FC) [18]: 0.2 | fold change (FC) [19]: 0.62 | fold change (FC) [20]: 0.3

Reference: ChEMBL document CHEMBL2203123, “Synthesis and biological evaluation of some hydrazone derivatives as new anticandidal and anticancer agents” (Eur J Med Chem, 2012)
